Experiments:
[1] = tested on: advanced or metastatic solid tumors; test: Tumor response by RECIST v1.1; assay type: in vivo, human; conditions: RECIST v1.1, all doses
Method in brief: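 Participants received daily oral test compound at 25 to 700 mg/day in 28-day cycles. Best observed response was listed per participant without statistical analysis.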

[2] = Plasma pharmacokinetics of ESK-440 and metabolite CEP-38901; assay type: in vivo, human
[3] = tested on: rats; conditions: highest dose administered; cited from earlier work
[4] = tested on: ALK; conditions: preclinical studies ref 9, 10; cited from earlier work
[5] = tested on: FAK; conditions: preclinical studies ref 9, 10; cited from earlier work
[6] = tested on: ALK- and FAK-driven xenograft models; conditions: multiple ALK- and FAK-driven xenograft models ref 9, 10; cited from earlier work
[7] = all tested species ref 9; cited from earlier work

With `CNC(=O)c1ccccc1Nc1nc(Nc2ccc3c(c2OC)CCC[C@H](N2CCN(CCO)CC2)C3)ncc1Cl` [ESK-440] the “best overall response: stable disease” value [1] was 7 participants, the “complete or partial response” value [1] was “No participant” and the “Robs (observed accumulation ratio = AUCτ on day 15/AUC0-24 on day 1)” value ([2]; 25 mg/day (N = 3)) was 3.3 (0.76). The “Robs (observed accumulation ratio = AUCτ on day 15/AUC0-24 on day 1)” value ([2]; 50 mg/day (N = 3)) was 2.2 (1.11), the “Robs (observed accumulation ratio = AUCτ on day 15/AUC0-24 on day 1)” value ([2]; 100 mg/day (N = 3)) was 4.2 (3.47) and the “Robs (observed accumulation ratio = AUCτ on day 15/AUC0-24 on day 1)” value ([2]; 150 mg/day (N = 3)) was 3.1 (0.17). For the same compound, the “Robs (observed accumulation ratio = AUCτ on day 15/AUC0-24 on day 1)” value ([2]; 250 mg/day (N = 4)) was 2.9 (0.81), the “Robs (observed accumulation ratio = AUCτ on day 15/AUC0-24 on day 1)” value ([2]; 350 mg/day (N = 4)) was 3.3 (0.63) and the “Robs (observed accumulation ratio = AUCτ on day 15/AUC0-24 on day 1)” value ([2]; 500 mg/day (N = 4)) was 2.4 (0.43). The “Robs (observed accumulation ratio = AUCτ on day 15/AUC0-24 on day 1)” value ([2]; 700 mg/day (N = 5)) was 2.2 (0.74), the “dose dependence of Cmax and AUC0-24” value ([2]; day 1 and day 15, up to 500 mg/day) was “dose-proportional” and the half-life ([2]; human, plasma, oral) was 9.4 to 20.8 h. It also gave an AUC ([2]; human, plasma, oral, 25 mg/day) of 666 ng·h/mL, an AUC(0-t) ([2]; human, plasma, oral, 25 mg/day, AUC0-24, Day 1, 25 mg/day (N = 3)) of 222 ng·h/mL and an AUC(0-t) ([2]; human, plasma, oral, 25 mg/day, AUC0-t, Day 1, 25 mg/day (N = 3)) of 223 ng·h/mL. It also gave an AUC(0-t) ([2]; human, plasma, oral, 25 mg/day, AUC0-t, Day 15, 25 mg/day (N = 3)) of 666 ng·h/mL, a Cmax ([2]; human, plasma, oral, 25 mg/day, Day 1, 25 mg/day (N = 3)) of 20.7 ng/mL and a Cmax ([2]; human, plasma, oral, 25 mg/day, Day 15, 25 mg/day (N = 3)) of 36.7 ng/mL. For the same compound, the Tmax ([2]; human, plasma, oral, 25 mg/day, tmax, Day 1, 25 mg/day (N = 3), median (range)) was 3 h, the Tmax ([2]; human, plasma, oral, 25 mg/day, tmax, Day 15, 25 mg/day (N = 3), median (range)) was 3 h and the AUC ([2]; human, plasma, oral, 50 mg/day) was 995 ng·h/mL. For the same compound, the AUC(0-t) ([2]; human, plasma, oral, 50 mg/day, AUC0-24, Day 1, 50 mg/day (N = 3)) was 508 ng·h/mL, the AUC(0-t) ([2]; human, plasma, oral, 50 mg/day, AUC0-t, Day 1, 50 mg/day (N = 3)) was 517 ng·h/mL and the AUC(0-t) ([2]; human, plasma, oral, 50 mg/day, AUC0-t, Day 15, 50 mg/day (N = 3)) was 1020 ng·h/mL. It also gave a Cmax ([2]; human, plasma, oral, 50 mg/day, Day 1, 50 mg/day (N = 3)) of 38.1 ng/mL, a Cmax ([2]; human, plasma, oral, 50 mg/day, Day 15, 50 mg/day (N = 3)) of 55.6 ng/mL and a Tmax ([2]; human, plasma, oral, 50 mg/day, tmax, Day 1, 50 mg/day (N = 3), median (range)) of 3 h. For the same compound, the Tmax ([2]; human, plasma, oral, 50 mg/day, tmax, Day 15, 50 mg/day (N = 3), median (range)) was 3.9 h, the AUC ([2]; human, plasma, oral, 100 mg/day) was 5420 ng·h/mL and the AUC(0-t) ([2]; human, plasma, oral, 100 mg/day, AUC0-24, Day 1, 100 mg/day (N = 3)) was 1480 ng·h/mL. The AUC(0-t) ([2]; human, plasma, oral, 100 mg/day, AUC0-t, Day 1, 100 mg/day (N = 3)) was 1540 ng·h/mL, the AUC(0-t) ([2]; human, plasma, oral, 100 mg/day, AUC0-t, Day 15, 100 mg/day (N = 3)) was 5660 ng·h/mL and the Cmax ([2]; human, plasma, oral, 100 mg/day, Day 1, 100 mg/day (N = 3)) was 97.3 ng/mL. For the same compound, the Cmax ([2]; human, plasma, oral, 100 mg/day, Day 15, 100 mg/day (N = 3)) was 273 ng/mL, the Tmax ([2]; human, plasma, oral, 100 mg/day, tmax, Day 1, 100 mg/day (N = 3), median (range)) was 2 h and the Tmax ([2]; human, plasma, oral, 100 mg/day, tmax, Day 15, 100 mg/day (N = 3), median (range)) was 4 h. For the same compound, the AUC ([2]; human, plasma, oral, 150 mg/day) was 4980 ng·h/mL, the AUC(0-t) ([2]; human, plasma, oral, 150 mg/day, AUC0-24, Day 1, 150 mg/day (N = 3)) was 1580 ng·h/mL and the AUC(0-t) ([2]; human, plasma, oral, 150 mg/day, AUC0-t, Day 1, 150 mg/day (N = 3)) was 1560 ng·h/mL. It also gave an AUC(0-t) ([2]; human, plasma, oral, 150 mg/day, AUC0-t, Day 15, 150 mg/day (N = 3)) of 4950 ng·h/mL, a Cmax ([2]; human, plasma, oral, 150 mg/day, Day 1, 150 mg/day (N = 3)) of 128 ng/mL and a Cmax ([2]; human, plasma, oral, 150 mg/day, Day 15, 150 mg/day (N = 3)) of 321 ng/mL. The Tmax ([2]; human, plasma, oral, 150 mg/day, tmax, Day 1, 150 mg/day (N = 3), median (range)) was 3.1 h, the Tmax ([2]; human, plasma, oral, 150 mg/day, tmax, Day 15, 150 mg/day (N = 3), median (range)) was 2.1 h and the AUC ([2]; human, plasma, oral, 250 mg/day) was 13300 ng·h/mL. For the same compound, the AUC(0-t) ([2]; human, plasma, oral, 250 mg/day, AUC0-24, Day 1, 250 mg/day (N = 4)) was 4740 ng·h/mL, the AUC(0-t) ([2]; human, plasma, oral, 250 mg/day, AUC0-t, Day 1, 250 mg/day (N = 4)) was 4850 ng·h/mL and the AUC(0-t) ([2]; human, plasma, oral, 250 mg/day, AUC0-t, Day 15, 250 mg/day (N = 4)) was 14200 ng·h/mL. For the same compound, the Cmax ([2]; human, plasma, oral, 250 mg/day, Day 1, 250 mg/day (N = 4)) was 435 ng/mL, the Cmax ([2]; human, plasma, oral, 250 mg/day, Day 15, 250 mg/day (N = 4)) was 732 ng/mL and the Tmax ([2]; human, plasma, oral, 250 mg/day, tmax, Day 1, 250 mg/day (N = 4), median (range)) was 3.5 h. For the same compound, the Tmax ([2]; human, plasma, oral, 250 mg/day, tmax, Day 15, 250 mg/day (N = 4), median (range)) was 3.5 h, the AUC ([2]; human, plasma, oral, 350 mg/day) was 16800 ng·h/mL and the AUC(0-t) ([2]; human, plasma, oral, 350 mg/day, AUC0-24, Day 1, 350 mg/day (N = 4)) was 5180 ng·h/mL. It also gave an AUC(0-t) ([2]; human, plasma, oral, 350 mg/day, AUC0-t, Day 1, 350 mg/day (N = 4)) of 5320 ng·h/mL, an AUC(0-t) ([2]; human, plasma, oral, 350 mg/day, AUC0-t, Day 15, 350 mg/day (N = 4)) of 17900 ng·h/mL and a Cmax ([2]; human, plasma, oral, 350 mg/day, Day 1, 350 mg/day (N = 4)) of 334 ng/mL. For the same compound, the Cmax ([2]; human, plasma, oral, 350 mg/day, Day 15, 350 mg/day (N = 4)) was 869 ng/mL, the Tmax ([2]; human, plasma, oral, 350 mg/day, tmax, Day 1, 350 mg/day (N = 4), median (range)) was 5 h and the Tmax ([2]; human, plasma, oral, 350 mg/day, tmax, Day 15, 350 mg/day (N = 4), median (range)) was 4 h. It also gave an AUC ([2]; human, plasma, oral, 500 mg/day) of 36500 ng·h/mL, an AUC(0-t) ([2]; human, plasma, oral, 500 mg/day, AUC0-24, Day 1, 500 mg/day (N = 5)) of 17700 ng·h/mL and an AUC(0-t) ([2]; human, plasma, oral, 500 mg/day, AUC0-t, Day 1, 500 mg/day (N = 5)) of 17800 ng·h/mL. The AUC(0-t) ([2]; human, plasma, oral, 500 mg/day, AUC0-t, Day 15, 500 mg/day (N = 4)) was 37600 ng·h/mL, the Cmax ([2]; human, plasma, oral, 500 mg/day, Day 1, 500 mg/day (N = 5)) was 1160 ng/mL and the Cmax ([2]; human, plasma, oral, 500 mg/day, Day 15, 500 mg/day (N = 4)) was 1910 ng/mL. The Tmax ([2]; human, plasma, oral, 500 mg/day, tmax, Day 1, 500 mg/day (N = 5), median (range)) was 4.1 h, the Tmax ([2]; human, plasma, oral, 500 mg/day, tmax, Day 15, 500 mg/day (N = 4), median (range)) was 6.8 h and the AUC ([2]; human, plasma, oral, 700 mg/day) was 25700 ng·h/mL. The AUC(0-t) ([2]; human, plasma, oral, 700 mg/day, AUC0-24, Day 1, 700 mg/day (N = 5)) was 11300 ng·h/mL, the AUC(0-t) ([2]; human, plasma, oral, 700 mg/day, AUC0-t, Day 1, 700 mg/day (N = 5)) was 11500 ng·h/mL and the AUC(0-t) ([2]; human, plasma, oral, 700 mg/day, AUC0-t, Day 15, 700 mg/day (N = 5)) was 25900 ng·h/mL. For the same compound, the Cmax ([2]; human, plasma, oral, 700 mg/day, Day 1, 700 mg/day (N = 5)) was 839 ng/mL, the Cmax ([2]; human, plasma, oral, 700 mg/day, Day 15, 700 mg/day (N = 5)) was 1310 ng/mL and the Tmax ([2]; human, plasma, oral, 700 mg/day, tmax, Day 1, 700 mg/day (N = 5), median (range)) was 4 h. It also gave a Tmax ([2]; human, plasma, oral, 700 mg/day, tmax, Day 15, 700 mg/day (N = 5), median (range)) of 6.1 h, a Tmax ([2]; human, plasma, oral, median tmax, range across dose levels, day 1) of 2 to 5 h and a Tmax ([2]; human, plasma, oral, median tmax, range across dose levels, day 15) of 2.1 to 6.8 h. The “highest non-severely toxic dose (HNSTD)” value [3] was 30 mg/kg, the potency [4] was “low nanomolar” and the potency [5] was “low nanomolar”. For the same compound, the antitumor efficacy [6] was “dose-dependent antitumor efficacy” and the oral bioavailability [7] was “acceptable”.

Reference: publication PMC11847724 (Neoplasia (New York, N.Y.), 2025)
